What is called IC50 is the point on the concentration scale where inhibition reaches its midpoint.

The text below walks through data of publication PMC10896134 (Pharmaceutical Biology, 2024).

Each structure is given as a SMILES string. Bounds are passed on as bounds.

The test system of data set [1] is non-neuroblastoma cell lines. To be noted: read-out: IC50 in non-neuroblastoma cell lines; ref Aggarwal et al. [2012]; cited from earlier work.
Data set [2] has as its system neuroblastoma cell lines. To be noted: read-out: IC50 in neuroblastoma cell lines; ref Aggarwal et al. [2012]; cited from earlier work.
Data set [3] has as its system A549. Briefly: Antiproliferation assay. Format: cell-based. The following applies: Homo sapiens, A549, 24 h, read-out: IC50 = mean ± SD, A549. The method, boiled down:
(§1)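 Cell lines were grown at 37 °C under 5% CO2 in their own media: A549 in DMEM/F12, H446 in RPMI 1640, and HeLa, MCF-7, L02 and BEAS-2B in high-glucose DMEM with L-glutamine, with 10% FBS and penicillin/streptomycin. Cells were seeded in 96-well plates and exposed to test compounds or reference agents at 37 °C for 24 h. CCK-8 was added for 2 h and absorbance read at 450 nm.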

Data set [4] concerns A549 cells. The experiment in a line: Colony formation assay. Type of data set: cell-based, human. To be noted: A549, versus control and PPT-treated cells.
The test system of data set [5] is Hela. The experiment in a line: Antiproliferation assay. Type of data set: cell-based. The following applies: Homo sapiens, 24 h, read-out: IC50 = mean ± SD, Hela. The method, boiled down:
as §1

In data set [6] the test system is BEAS-2B. Briefly: Antiproliferation assay. Format: cell-based. To be noted: Homo sapiens, 24 h, read-out: IC50 = mean ± SD, BEAS-2B. Summed up: as §1
The subject of data set [7] is A549 cells. Briefly: Transwell invasion assay. Format: cell-based, human. The following applies: A549, 24 h; better than PPT and etoposide at 1.0 µM.
The nature of data set [8]: Body weight of xenograft mice. Type of data set: in vivo, female BALB/c nude mice. The following applies: E5 i.p., A549 xenograft mice, 15 days. Summed up: (§2)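 Female BALB/c nude mice, 5 weeks old, acclimated 1 week, then given 5.0 × 10^6 A549 cells in 0.1 mL serum-free medium subcutaneously into the left axilla. Body weight and caliper tumour size (0.5 × length × width2) were taken every two days; tumours were excised and weighed at the end.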

The test system of data set [9] is MCF-7. The experiment in a line: Antiproliferation assay. Format: cell-based. The following applies: Homo sapiens, MCF7, 24 h, read-out: IC50 = mean ± SD, MCF-7. Summed up: as §1
In data set [10] the test system is interphase microtubules of A549 cells (tubulin). Briefly: Confocal microscopy / western blot of tubulin depolymerization. The following applies: A549, 24 h; E5 0.5 and 1.0 µM, colchicine 1.0 µM, etoposide 1.0 µM. Format: cell-based, human. (Immunoblotting shows a protein as a band on a membrane.)
For data set [11], the system named is H446. The experiment in a line: Antiproliferation assay. Format: cell-based. To be noted: Homo sapiens, NCI-H446, 24 h, read-out: IC50 = mean ± SD, H446. Summed up: as §1
In data set [12] the test system is A549 cells. The experiment in a line: Cell-cycle analysis. The following applies: A549, 1.0 µM, 24 h, Figure 4C. Type of data set: cell-based, human. The method, boiled down:
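A549 cells (5.0 × 10^4/well) adhered overnight, then received 0.1% DMSO, test compound (0.1, 0.5 or 1.0 µM) or reference agent (1.0 µM) for 24 h; a time course used 0.5 µM for 12, 24 and 36 h. Cells were fixed in 70% ethanol at 4 °C for 24 h and stained with RNase A plus propidium iodide at 4 °C for 0.5 h in the dark. Flow cytometry gated G0/G1, S and G2/M by DNA content.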

In data set [13] the test system is A549 cells. Briefly: Wound healing migration assay. The following applies: A549, 24 h; E5 0.5, 1.0 and 2.0 µM, etoposide 1.0 µM. Type of data set: cell-based, human. Summed up: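 Scratch assay: A549 cells were grown to 85% confluence in 6-well plates, scratched with a pipette tip and washed with PBS. They were then incubated at 37 °C for 24 h with 0.1% DMSO, test compound (0.5, 1.0 or 2.0 µM) or reference agents (1.0 µM). Wounds were imaged at 0 and 24 h, and inhibition of migration was expressed relative to control.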

Data set [14] relates to L02. The experiment in a line: Antiproliferation assay. Format: cell-based. To be noted: Homo sapiens, L02, 24 h, read-out: IC50 = mean ± SD, L02. The method, boiled down: as §1
Data set [15] deals with Bax and Bcl-2 in A549 cells. The experiment in a line: Western blot of apoptosis-related proteins. Format: cell-based, human. The method, boiled down:
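Immunoblot of A549 lysates: heat-denatured in non-reducing sample buffer, Bradford-quantified, 20 µg protein on 10% SDS-PAGE, transferred to PVDF. Blots were probed for Bax and Bcl-2 with GAPDH as internal control, detected by ECL and quantified by densitometry. Data given as mean ± SD.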

In data set [16] the test system is A549 xenografts. Briefly: A549 xenograft tumour model in nude mice. Type of data set: in vivo, female BALB/c nude mice. The following applies: 2 mg/kg i.p. once every two days, eight times. The method, boiled down: as §2
Data set [17] concerns PI3K/Akt pathway in A549 cells. Briefly: Western blot of PI3K/Akt signalling pathway proteins. Format: cell-based, human. The following applies: A549, E5 0.1, 1.0 and 2.0 µM, 24 h. The method, boiled down:
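A549 cells were treated 24 h with test compound (0.1, 0.5, 1.0 or 2.0 µM), LY294002 (1.0 µM) or a reference agent (1.0 µM). Lysates were heat-denatured in non-reducing sample buffer and quantified by Bradford assay. 20 µg protein ran on 10% SDS-PAGE, transferred to PVDF and probed for PI3K, pPI3K, Akt and pAkt with GAPDH as loading control. Detection was by ECL with densitometry.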

Data set [18] concerns A549 cells. The experiment in a line: Mitochondrial membrane potential analysis. To be noted: A549, JC-1, 2.0 µM, 12 h; control 4.33%. Format: cell-based, human.
For data set [19], the system named is non-small cell lung cancer (NSCLC) cell lines. The following applies: at 2 mM; ref Chang and Szabo [2002]; cited from earlier work.

On to `COc1ccc(S(=O)(=O)Nc2cccnc2Nc2ccc(O)cc2)cc1` [ABT-751], for which the results for the IC50 in data set [1] and in data set [2] were about 3400 nM and about 1500 nM, respectively.
Regarding `COc1cc([C@@H]2c3cc4c(cc3[C@H](OC(=O)CCCc3ccc(NS(=O)(=O)c5cccc(Br)c5)cc3)[C@H]3COC(=O)[C@H]23)OCO4)cc(OC)c1OC` [Compound E5, (5R,5aR,8aR,9R)-8-oxo-9-(3,4,5-trimethoxyphenyl)-5,5a,6,8,8a,9-hexahydrofuro [3′,4′:6,7]naphtho[2,3-d][1,3]dioxol-5-yl4-(4-((3-bromophenyl)sulfonamido)phenyl)butanoate], the IC50 in data set [3] was 350 ± 130 nM; in data set [5], 51300 ± 1420 nM; in [6] it was over 100000 nM; in data set [9], 2910 ± 550 nM; in [11], 2420 ± 300 nM; in [14], over 100000 nM. Also, in data set [4], the “clone formation rate and clone size” value was “lower clone formation rate and a smaller clone size”. Besides, in data set [7], the cell invasion entry was “effectively inhibited cell invasion”. Also, the “body weight of the mice” value in data set [8] is reported as “no significant changes”. For the same compound, the tubulin depolymerization entry in data set [10] is listed as “significant tubulin depolymerization”. Also, the “cells in G2/M phase” value in [12] was 32.73%. The “cells in S phase” value in data set [12] is on record as 34.09%. In addition, the “cell scratch healing (migration)” value in [13] is on record as “significantly slowed dose dependent”. Also, the Bax expression result in [15] is listed as “increased”. Besides, the “expression of the antiapoptotic protein Bcl-2” value in [15] is recorded as “significantly decreased”. Also, in data set [16], the “tumour growth, E5 and etoposide at the same dose” value is on record as “specific inhibitory effect”. For the same compound, the “expression of pPI3K and pAkt” value in data set [17] was “down-regulated dose-dependent”. The “cells with low ΔΨm (ratio of cells with low membrane potential)” value in [18] stood at 24.7%.
On to `O=C([O-])CCCc1ccccc1.[Na+]` [sodium 4-phenylbutyrate], for which, in [19], the “growth of NSCLC cell lines” value was “impeding the growth”.
